OX1R antag-1 = OX1R (human) antagonism. O43613. OX1R-expressing cells, FRET antagonist read-out. inhibition, % at 6.6 µM. hit rate 1.8% among 330,000; in the data active = inhibition mostly above about 38%, no sharp cut-off; inactive = mostly below about 40%;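 also: 0% = agonist challenge alone and 100% = reference antagonist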
TAAR1 antag = antagonists of human TAAR1; CHO RD-HGA16 TAAR1, Fluo-8 calcium fluorescence, antagonist; AID 624466; inhibition, % at 3 µM; Q96RJ0; hit rate 1.5% among 360,000;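 active = inhibition above a per-plate cutoff, the mean inhibition of test compounds on that plate plus 3 SD, cut at about 49% in these data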;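 also: 0% = DMSO plus EC80 beta-PEA response and 100% = DMSO alone without agonist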
Target sequence (Q96RJ0 whole entry, looked up): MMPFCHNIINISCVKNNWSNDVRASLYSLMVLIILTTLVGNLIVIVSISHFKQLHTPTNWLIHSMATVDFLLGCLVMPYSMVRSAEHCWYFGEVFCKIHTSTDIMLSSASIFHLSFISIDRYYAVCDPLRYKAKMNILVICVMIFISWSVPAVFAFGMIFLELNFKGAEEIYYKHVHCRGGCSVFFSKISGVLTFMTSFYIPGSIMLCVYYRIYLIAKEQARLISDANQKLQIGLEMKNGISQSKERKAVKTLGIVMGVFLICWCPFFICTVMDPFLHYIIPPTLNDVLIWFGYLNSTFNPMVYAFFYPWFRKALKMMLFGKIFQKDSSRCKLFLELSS
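Test system: RD-HGA16 CHO cells with stable hTAAR1 and Gα16 / Probe or stimulus: EC80 β-phenethylamine stimulus / Times: seeding 17-24 h prior, 75-min 37 °C, 30-min RT dye loading / Detection: Fluo-8 calcium-sensitive fluorescence / Read-out basis: % inhibition scaled between DMSO and EC80 PEA controls / Repeats: singlicate, one well per test compound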
OX1R antag-2 = human HCRTR1 antagonism; O43613; hit rate 0.43% among 330,000; CHO/OX1R cells, Fluo-8 calcium fluorescence, orexin A; inhibition, % at 5 µM; AID 434989;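 active = inhibition above its plate's threshold, mean inhibition of all tested compounds on the plate plus 3 SD, cut at about 37% in these data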;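 also: 0% = orexin A challenge wells and 100% = SB-334867-A antagonist wells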
TAAR1 agonist = human TAAR1 agonism | Q96RJ0 | CHO RD-HGA16 TAAR1, Fluo-8 calcium fluorescence; vehicle wells 0%, saturating PEA agonist 100% | activation, % at 3 µM | hit rate 0.99% among 360,000;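 active = activation above the mean activation of all test compounds in the run plus 3 SD, cut at about 38% in these data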
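Signal – calcium-sensitive Fluo-8 signal, excitation 470-495, emission 515-575 nm · System – RD-HGA16 (CHO) cells co-expressing Gα16 and hTAAR1 · Incubation – 17-24 h seeding, 75 min 37 °C dye, 30 min RT · Compound dosing – 3 µM single concentration · Repeats – no replicates (n 1)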
CHO parental Ca = signal in parental CHO cells, OX1R antagonist counter-screen | parental CHO-K1, ATP-induced calcium, Fluo-8 fluorescence | inhibition, % at 5.6 µM | hit rate 0.63% among 330,000 | AID 463079;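 active = inhibition above that plate's mean sample inhibition plus 3 SD, cut at about 26% in these data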;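 also: 0% = ATP-challenged DMSO wells and 100% = DMSO wells without ATP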
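Material – parental CHO cells · Reagent – ATP stimulus · Compound – single nominal dose of 5.6 µM per compound · Detection – Fluo-8 fluorescence · Read-out basis – percent inhibition of calcium signal · Controls – ATP-challenged DMSO wells low, unchallenged DMSO wells high · Repeats – no replicates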
GalR3 antagonist = human GalR3 antagonism; inhibition, % at 3 µM; O60755; hit rate 0.44% among 360,000; HEK293 GalR3-CNG cAMP membrane potential fluorescence; galR3 body fused to GalR1 C-terminus; AID 651719;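 active = inhibition above the screen-wide average plus 3 SD, cut at about 13% in these data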;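 also: forskolin and galanin both at EC90 stimulate the cells; cAMP rise reported by CNG channel membrane potential dye signal; 0% = forskolin plus galanin with DMSO and 100% = forskolin alone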
Target sequence (O60755 1-299 limits assumed): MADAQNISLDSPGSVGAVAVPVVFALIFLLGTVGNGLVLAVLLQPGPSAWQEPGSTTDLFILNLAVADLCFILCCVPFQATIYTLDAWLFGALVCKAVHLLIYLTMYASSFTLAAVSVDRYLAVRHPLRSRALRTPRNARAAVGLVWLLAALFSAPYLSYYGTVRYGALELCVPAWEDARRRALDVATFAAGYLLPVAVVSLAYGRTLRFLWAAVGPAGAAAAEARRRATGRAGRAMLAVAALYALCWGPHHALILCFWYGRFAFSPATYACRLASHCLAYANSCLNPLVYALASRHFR
nonsel antag count = counter-screen for TAAR1 antagonists: nonselective antagonists. counterscreen cell line, calcium fluorescence, antagonist mode. AID 651780. inhibition, % at 3 µM. shares compounds with TAAR1 antag. hit rate 77% among 2,400; in the data active = inhibition above about 22%;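 also: CHO-Ga16 host cells stimulated with ATP at an EC80 level; 0% = agonist EC80 plus vehicle and 100% = vehicle without agonist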
TAAR1 antag conf = human TAAR1 antagonism, confirmed. inhibition, % at 3 µM. TAAR1-expressing cells, fluorescence antagonist read-out. shares compounds with TAAR1 antag. hit rate 40% among 2,400; in the data active = inhibition above about 49%;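 also: CHO-Ga16 host cells challenged with agonist PEA near its EC80; 0% = agonist at EC80 plus vehicle and 100% = vehicle with no agonist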
Ga16 ag counter = counter-screen for TAAR1 antagonists: nonselective Ga16 agonists; Ga16-expressing cells, calcium fluorescence, agonist counterscreen; AID 651953; hit rate 18% among 2,400; activation, % at 3 µM; shares compounds with TAAR1 antag; in the data active = activation above about 12%;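 also: 0% = vehicle wells and 100% = saturating stimulus response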
TAAR1 ag count = counter-screen for human TAAR1 antagonists: TAAR1 agonists | shares compounds with TAAR1 antag | hit rate 2% among 2,400 | hTAAR1 cell line, fluorescence activation, agonist mode | activation, % at 3 µM; in the data active = activation above about 37%;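 also: CHO cells stably expressing TAAR1 with calcium dye readout; 0% = DMSO vehicle and 100% = full agonist response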
Starred values were filed as active, the others as inactive. Hits are enriched below; roughly 4.3% of the tested compounds scored in any of these assays.

How did CCc1nc2ccc(C(=O)NCCCN3CCCC3=O)cn2c1N(C)C(=O)Nc1ccccc1OC do in these assays?
TAAR1 antag: -8; TAAR1 agonist: 2; GalR3 antagonist: -1

How did CCc1nc(NCCO)c(C#N)c2c1CSC(C)(C)C2 do in these assays?
OX1R antag-1: 24; TAAR1 antag: 59*; OX1R antag-2: -37; TAAR1 agonist: 15; CHO parental Ca: -17; GalR3 antagonist: -3; nonsel antag count: 31*; TAAR1 antag conf: 51*; Ga16 ag counter: 7; TAAR1 ag count: 5

What do the screens show for `COc1cccc(Nc2c(Nc3cccc(OC)c3)c(=O)c2=O)c1`?
OX1R antag-1: 10; TAAR1 antag: -5; OX1R antag-2: -8; TAAR1 agonist: 5; CHO parental Ca: 4; GalR3 antagonist: -8

How did Cc1ccccc1C(=O)N=c1c(C#N)cc2c(=O)n3cccc(C)c3nc2n1Cc1ccco1 do in these assays?
OX1R antag-1: 33; OX1R antag-2: -26; CHO parental Ca: -6

Results for COc1ccc(C2(c3ccc(OC)cc3)NC(=O)N(CC(=O)NC(C)C)C2=O)cc1 ?
OX1R antag-1: 13; TAAR1 antag: 6; OX1R antag-2: -18; TAAR1 agonist: 3; CHO parental Ca: -7; GalR3 antagonist: 0

What do the screens show for `CCCCOc1ccc(C(=O)NCC(=O)NCC(c2ccc(OC)cc2)N2CCCC2)cc1` (configuration not stated)?
OX1R antag-1: 7; TAAR1 antag: -8; OX1R antag-2: -36; TAAR1 agonist: -1; CHO parental Ca: -22; GalR3 antagonist: -3

Results for N#Cc1c(-c2cccc(Br)c2)cc(-c2cccnc2)nc1N ?
OX1R antag-1: 40; TAAR1 antag: 56*; OX1R antag-2: -12; TAAR1 agonist: 5; CHO parental Ca: -11; GalR3 antagonist: -12; nonsel antag count: 21; TAAR1 antag conf: 38; Ga16 ag counter: 7; TAAR1 ag count: 11

Results for Cc1ccccc1C(=O)Nc1ccc2c(c1)CCCN2C(=O)c1cccs1 ?
OX1R antag-1: 20; TAAR1 antag: 30; OX1R antag-2: -14; TAAR1 agonist: 3; CHO parental Ca: -16; GalR3 antagonist: -8

What do the screens show for `COC(=O)c1cc2c(c3c4cc(OC)ccc4n(S(=O)(=O)c4ccc(OC)cc4)c13)C(=O)N(C1CCCCC1)C2`?
TAAR1 antag: -23; TAAR1 agonist: 0; GalR3 antagonist: -8

What do the screens show for `CCNC(=O)C1(C)CCN(C(=O)c2c(-c3ccccc3)noc2C)C1` (configuration not stated)?
TAAR1 antag: -7; TAAR1 agonist: 2; GalR3 antagonist: -6

What do the screens show for `Cc1nn(-c2ccccc2)c(C)c1C(=O)OCC(=O)N1c2ccccc2NC(=O)C1(C)C`?
OX1R antag-1: 46; TAAR1 antag: 71*; OX1R antag-2: -9; TAAR1 agonist: 19; CHO parental Ca: 2; GalR3 antagonist: -5; nonsel antag count: 40*; TAAR1 antag conf: 53*; Ga16 ag counter: 9; TAAR1 ag count: 9

How did CCCOC(=O)c1c(-c2ccccc2)nc(CC)c(C(=O)SCC)c1CCC do in these assays?
OX1R antag-1: 13; TAAR1 antag: -44; OX1R antag-2: -22; TAAR1 agonist: 4; CHO parental Ca: -13; GalR3 antagonist: -4

What do the screens show for `COc1cc(/C=C/C(=O)NCCc2ccc(S(N)(=O)=O)cc2)ccc1OCC#N`?
OX1R antag-1: -91; TAAR1 antag: -7; OX1R antag-2: -6; TAAR1 agonist: 0; CHO parental Ca: -6; GalR3 antagonist: 6

What do the screens show for `CCOC(=O)C1=C(C)NC(C)=C(C(=O)OCC)C1C(=O)OCC(=O)NC(C)C`?
OX1R antag-1: 23; TAAR1 antag: 60*; OX1R antag-2: -26; TAAR1 agonist: 16; CHO parental Ca: -12; GalR3 antagonist: -5; nonsel antag count: 23*; TAAR1 antag conf: 45; Ga16 ag counter: 8; TAAR1 ag count: 9

What do the screens show for `CCOC(=O)C1CCCN(c2c(C(=O)c3ccccc3)cnc3ccc(OC)cc23)C1` (configuration not stated)?
OX1R antag-1: 10; TAAR1 antag: 86*; OX1R antag-2: -50; TAAR1 agonist: 11; CHO parental Ca: -39; GalR3 antagonist: 1; nonsel antag count: 2; TAAR1 antag conf: 66*; Ga16 ag counter: 5; TAAR1 ag count: 34

Results for COc1ccc(S(=O)(=O)c2cnc3ccc(OC)cc3c2N2CCC3(CC2)OCCO3)cc1 ?
OX1R antag-1: 15; TAAR1 antag: 72*; OX1R antag-2: -12; TAAR1 agonist: 13; CHO parental Ca: -14; GalR3 antagonist: 12; nonsel antag count: 25*; TAAR1 antag conf: 50*; Ga16 ag counter: 8; TAAR1 ag count: 6

Results for CC(C)[C@H](NS(=O)(=O)c1ccc2c(c1)OCCO2)C(=O)OCC(=O)Nc1cc(Cl)ccc1Cl ?
OX1R antag-1: 21; TAAR1 antag: 76*; OX1R antag-2: 9; TAAR1 agonist: 21; CHO parental Ca: -10; GalR3 antagonist: -2; nonsel antag count: 39*; TAAR1 antag conf: 61*; Ga16 ag counter: 11; TAAR1 ag count: 11

What do the screens show for `O=C(Nc1ccc(C(=O)O)cc1)Nc1cccc([N+](=O)[O-])c1`?
OX1R antag-1: 18; TAAR1 antag: 3; OX1R antag-2: -14; TAAR1 agonist: 11; CHO parental Ca: -11; GalR3 antagonist: 2

What do the screens show for `CC1=C(CC[C@@H](C)CO)OC2CC3C4CCC5CC(O)CCC5(C)C4CC(=O)C3(C)C12` (some centres not stated)?
OX1R antag-1: 13; TAAR1 antag: 76*; OX1R antag-2: -27; TAAR1 agonist: 17; CHO parental Ca: -18; GalR3 antagonist: -4; nonsel antag count: 29*; TAAR1 antag conf: 52*; Ga16 ag counter: 11; TAAR1 ag count: 19

High-throughput results: PubChem BioAssay, The Scripps Research Institute Molecular Screening Center
